# Compounds with a hit are over-represented: about 0.77% of the library has one in this group of screens.
# hIAP block: blocks human intestinal alkaline phosphatase; P09923; purified IAP, CDP-Star luminescence, 30 min; inhibition, % at 10 µM; 330,000 tested, 0.12% active; AID 2544;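 active = inhibition reaching a set limit with compound at 10 µM in the primary screen, cut at about 35% in these data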
# Target sequence (P09923 whole entry, looked up): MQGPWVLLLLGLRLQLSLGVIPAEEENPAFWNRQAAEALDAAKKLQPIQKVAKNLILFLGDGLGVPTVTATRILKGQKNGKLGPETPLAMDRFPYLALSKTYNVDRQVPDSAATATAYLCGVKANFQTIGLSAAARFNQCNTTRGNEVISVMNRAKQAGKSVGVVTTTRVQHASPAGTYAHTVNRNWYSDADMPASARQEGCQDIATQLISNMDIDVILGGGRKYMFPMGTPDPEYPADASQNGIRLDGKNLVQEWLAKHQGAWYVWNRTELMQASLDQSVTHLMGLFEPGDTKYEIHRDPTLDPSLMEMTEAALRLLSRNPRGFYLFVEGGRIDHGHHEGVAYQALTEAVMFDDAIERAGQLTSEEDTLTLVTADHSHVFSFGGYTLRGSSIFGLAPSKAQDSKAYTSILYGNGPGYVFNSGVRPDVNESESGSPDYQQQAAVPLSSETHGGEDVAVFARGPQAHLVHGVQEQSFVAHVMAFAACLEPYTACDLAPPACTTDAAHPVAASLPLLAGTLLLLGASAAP
# hIAP activ: human IAP activation; P09923; purified human IAP, CDP-Star luminescence, 30 min; active compounds read high; 1 = vehicle-only enzyme, 0 = enzyme-free background; activation factor at 10 µM; 330,000 tested, 0.16% active; AID 2524;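 active = activation factor of the enzyme at least 2-fold when tested at 20 µM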
# mIAP activ: mouse IAP activation | activation factor at 10 µM | muIAP, CDP-Star luminescence, 30 min; active compounds read high; 1 = vehicle-only enzyme signal, 0 = enzyme-free wells | 330,000 tested, 0.24% active;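 active = activation factor of at least 2 at 20 µM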
#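 Assay system: mouse IAP enzyme / Compound: DMSO-dissolved test compounds / Timing: 30 min, room temperature / Measured by: luminescence from enzymatic CDP-Star hydrolysis / Control set: DMSO-only wells, enzyme-free buffer wells as negative control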
# bIAP activator: increases bovine intestinal alkaline phosphatase activity | 200,000 tested, 0.17% active | AID 1016 | purified bovine IAP, CDP-star luminescence, 30 min; active compounds read high; fold of DMSO-control signal, blank-subtracted | activation factor at 20 µM;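 active = activation factor of 2 or more at 20 µM, a signal rise over negative controls twice the positive control's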
# mIAP block: blocks mouse intestinal alkaline phosphatase; purified mouse IAP, CDP-Star luminescence, 30 min; inhibition, % at 10 µM; 330,000 tested, 0.2% active;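 active = inhibition of at least 40% at 10 µM in the primary screen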
# bIAP inhibitor: intestinal alkaline phosphatase (bovine) inhibition. inhibition, % at 20 µM. purified bovine IAP, CDP-star luminescence, 30 min. 190,000 tested, under 10 active. AID 1019;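 active = over 50% inhibition of intestinal alkaline phosphatase at 20 µM in the single-dose screen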
#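 System: purified bovine intestinal alkaline phosphatase (IAP) enzyme; Input: IAP diluted 1/65,000,000 in the well; Measured by: CDP-star luminescence signal; Compound dosing: 20 µM single dose; Incubation: 30 min reaction at room temperature.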
# mIAP inh confirm: mouse IAP inhibition confirmation; shares compounds with mIAP block; purified mouse IAP, CDP-Star luminescence, 30 min; inhibition, % at 10 µM; 11,000 tested, 4.7% active;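 active = inhibition of at least 40% at 10 µM in either of the two replicates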
# A number is an active result; - = inactive; . = no result shown.
SMILES,hIAP block,hIAP activ,mIAP activ,bIAP activator,mIAP block,bIAP inhibitor,mIAP inh confirm
Cc1cc(-c2csc(N)n2)c(C)n1Cc1ccco1,-,-,-,-,51,-,43
Nc1ncc(Br)cc1S(=O)(=O)Nc1ccccc1F,-,-,-,.,-,.,.
NS(=O)(=O)c1ccc2c(c1)oc(=O)c1cc(S(N)(=O)=O)ccc12,-,-,-,-,48,-,57
Cc1ccccc1COc1ccc(-c2nnn(CC(=O)O)n2)cc1,-,-,-,.,-,.,.
CC1=NN(c2ccc(C)cc2)C(=O)/C1=C/c1ccc(-c2cc([N+](=O)[O-])ccc2O)o1,-,-,-,.,-,.,.
CCn1c(SCC(=O)c2ccc(O)c(O)c2)nnc1-c1ccccc1OC,-,-,-,-,43.6,-,63.0
O=c1ccc2cc3c([nH]c4ccc(Br)cc43)oc-2c1O,-,-,-,-,47.6,-,44.1
COC(=O)CN1C(=O)C(O)(CC(=O)c2ccccc2)c2ccccc21 (configuration not stated),-,-,-,-,-,-,.
O=C(O)c1ccccc1-c1ccc(/C=c2\sc3nc4cc(Br)cnc4n3c2=O)o1,-,-,-,-,78.2,-,74.6
C[C@H](CO)N1C[C@H](C)[C@@H](CN(C)C(=O)Nc2ccccc2)Oc2ccc(NC(=O)Nc3ccccc3)cc2C1=O,-,-,3.1,.,-,.,-
O=C(NCCS(=O)(=O)N1CCN(c2cccc(Cl)c2)CC1)c1ccc2c(c1)OCO2,-,-,-,.,-,.,.
CC(C)(C)N(NC(=O)Nc1ccc(Cl)c(Cl)c1)C(=O)c1ccccc1,-,-,6.83,-,-,-,-
CCOc1ccc(NC(=O)CN2C(=O)COc3ccc(S(=O)(=O)N4CCCCC4)cc32)cc1,-,-,-,.,-,.,.
COc1ccc(C(=O)OCC(=O)Nc2ncc([N+](=O)[O-])s2)cc1OC,-,-,-,.,63,.,76
Cc1ccc(S(=O)(=O)N(C)C[C@H]2Oc3c(NC(=O)Nc4cccc5ccccc45)cccc3C(=O)N([C@@H](C)CO)C[C@@H]2C)cc1,-,-,4.39,.,-,.,-
Cc1cc(C)c(S(=O)(=O)Nc2ccccc2C(=O)N2CCCC2)c(C)c1,-,-,-,.,-,.,.
O=C(CSc1nc2nn(-c3ccccc3)c(=O)c-2c2n1CCCCC2)c1ccc(O)c(O)c1,-,-,-,.,76,.,81
C[C@H](CO)N1C[C@H](C)[C@@H](CN(C)C(=O)Nc2ccccc2)Oc2ccc(NC(=O)Nc3ccc4c(c3)OCO4)cc2C1=O,-,-,3.02,.,-,.,-
CCCC(=NC(C)CC)C1=C(O)CC(c2ccccc2)CC1=O (configuration not stated),-,-,-,.,-,.,.
Oc1ccccc1-n1nc2ccc3nonc3c2n1,-,-,-,.,-,.,.
CC(=O)N1CCN(C(=O)COc2ccc(Br)cc2)CC1,-,-,-,-,-,-,.
O=c1nc2s/c(=C\c3ccco3)c(=O)n2nc1Cc1ccc(F)cc1,-,-,-,-,46.3,-,58.1
CN(C)c1ccc(S(=O)(=O)N(C)C)cc1NC(=O)Cc1cccc2ccccc12,-,-,-,.,-,.,.
O=C(COC(=O)c1ccccc1)Nc1ncc([N+](=O)[O-])s1,-,-,-,.,67,.,72
O=C(Nc1ccc(C(=O)N2CCCCC2)cc1)Nc1cccc(Cl)c1,-,-,2.71,.,-,.,-
SMILES,hIAP block,hIAP activ,mIAP activ,bIAP activator,mIAP block,bIAP inhibitor,mIAP inh confirm
O=C(CCN1C(=O)/C(=C/c2ccco2)SC1=S)Nc1ccc(C(=O)O)c(O)c1,-,-,-,.,62,.,78
O=C(CCC1CCCC1)NNC(=O)c1ccc(F)cc1,-,-,-,.,-,.,.
Cc1ccc(S(=O)(=O)NNC(=O)C(O)(c2ccccc2)c2ccccc2)cc1,-,-,-,-,-,-,.
Cc1cc(C)cc(NC2=NC3(CCCCC3)N=C(N)N2)c1,-,-,2.99,3.7,-,-,-
Cc1ccc(NC(=O)C2CC(=O)n3c(nc4ccccc43)N2)cc1Cl (configuration not stated),-,-,3.58,2.4,-,-,-
COc1ccccc1NS(=O)(=O)c1cccc(NC(=O)NCCCl)c1,-,-,-,.,-,.,.
c1coc(-c2nnc(-c3ccco3)nn2)c1,-,-,-,.,70.7,.,81.4
CCCCCC(=O)N/N=C/c1ccc([N+](=O)[O-])o1,-,-,-,-,-,-,.
CCCCCCNC(=O)N[C@@H](C(=O)NCCC[C@H]1CN2C(=NC[C@@H]2Cc2ccccc2)N1CCc1cccc(OC)c1)C(C)C,-,-,3.3,.,-,.,-
O=C1S/C(=C\c2cccs2)C(=O)N1c1ccc(O)cc1,-,-,-,.,-,.,.
CN(CC(=O)Nc1ccc(Cl)c(C(F)(F)F)c1)C(=O)c1cc(=O)c2ccccc2o1,-,-,-,.,-,.,.
CN(C)CCCN(C(=O)C1COc2ccccc2O1)c1nc2cc3c(cc2s1)OCO3 (configuration not stated),-,-,-,.,-,.,.
Cc1ccc(/C=c2\sc3nc(-c4ccco4)nn3c2=O)o1,-,-,-,-,60,-,81
CCC(=O)N1CCc2cc(S(=O)(=O)NCCC(=O)N3CCN(c4cccc(C)c4)C(C)C3)ccc21 (configuration not stated),-,-,-,.,-,.,.
O=[N+]([O-])c1c(Nc2ccc(O)cc2)cc(Cl)c2nonc12,-,-,-,.,-,.,.
CC(C)[C@H]1COCCS(=O)(=O)N1Cc1ccccc1-c1cccc(Cl)c1,.,.,-,.,-,.,.
COc1cc(CNc2nnnn2C)cc(OC)c1OC,-,-,-,.,-,.,.
O=C(CCCN1C(=O)/C(=C/c2ccco2)SC1=S)Nc1ccccc1C(=O)O,-,-,-,.,69,.,62

# Bioassay records as filed in PubChem BioAssay.
